Values after ≈ are worked out from the molar mass of the structure shown.

One may read the MIC as the least concentration at which growth counts as inhibited. A lower MIC goes with greater potency.

Experiment [1] deals with Staphylococcus aureus. Nature of the experiment: Antimicrobial activity against vancomycin-resistant Staphylococcus aureus 509 Michigan after 20 passages by multi-step resistance selection technique. It is filed as functional. In short, it runs like this: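 Multistep selection: 10 S. aureus strains (8 MRSA incl. two VRSA, two VISA; 2 MSSA) serially passaged daily at subinhibitory concentrations of each antimicrobial; MICs of mutants retested and compared with parent; clone identity versus parent confirmed by pulsed-field gel electrophoresis at study end.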

Experiment [2] deals with Staphylococcus aureus. Nature of the experiment: Antimicrobial activity against methicillin-resistant Staphylococcus aureus 547 after 21 passages by multi-step resistance selection technique. It is filed as functional. In a few lines:
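Multistep selection by daily serial passage of each strain in subinhibitory drug concentrations for the stated number of passages. Mutant MIC was then determined. Identity of mutants and parents was confirmed by pulsed-field gel electrophoresis.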

For the compound `CCCCCCCCCC(=O)N[C@@H](Cc1c[nH]c2ccccc12)C(=O)N[C@H](CC(N)=O)C(=O)N[C@@H](CC(=O)O)C(=O)N[C@@H]1C(=O)NCC(=O)N[C@@H](CCCN)C(=O)N[C@@H](CC(=O)O)C(=O)N[C@H](C)C(=O)N[C@@H](CC(=O)O)C(=O)NCC(=O)N[C@H](CO)C(=O)N[C@@H]([C@H](C)CC(=O)O)C(=O)N[C@@H](CC(=O)c2ccccc2N)C(=O)O[C@@H]1C`, the MIC in experiment [1] and in experiment [2] was 8 µg/mL (≈ 4.94 µM) in each case.
